Hits are enriched below; roughly 2.3% of the tested compounds scored in any of these assays.
STAT3 inh: inhibitors of IL-6 induced STAT3 signaling; inhibition, % at 5.5 µM; AID 862; hit rate 0.89% among 190,000; U3A cells, IL-6 STAT3-luciferase reporter, luminescence; host cell line lacks STAT1;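 active = inhibition above the mean inhibition across all screened compounds plus 3 SD, cut at about 44% in these data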
TRAIL sens C8: sensitizes caspase-8 expressing cells to TRAIL | NB7+C8 cells + TRAIL, ATPlite viability luminescence | inhibition (viability loss, TRAIL sensitization), % at 10 µM | hit rate 1% among 360,000;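 active = compounds causing at least 50% loss of cell viability in the single-dose screen, relative to plate controls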
STAT3 act: increases IL-6 driven STAT3 reporter signal | U3A cells, IL-6 STAT3-luciferase reporter, luminescence; 100% = signal with IL-6 EC80 alone | activation (% of control), % at 5.6 µM | hit rate 0.91% among 190,000 | AID 871;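 active = activation above the screen-wide mean of compound activation plus 3 SD, cut at about 130% in these data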
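System – human U3A cells carrying STAT3-luciferase construct · Probe or stimulus – Interleukin-6, 33 ng/mL · Schedule – compound 1 h, then IL-6 6 h at 37 °C · Signal – luminescence from STAT3-driven luciferase reporter · Evaluation – percent of IL-6-only median luminescence · Benchmarks – IL-6-only high control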
STAT1 inh: reduces IFN-gamma driven STAT1 reporter signal. hit rate 0.35% among 200,000. NIH 3T3 STAT1-luciferase reporter, luminescence. inhibition, % at 5.5 µM;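 active = inhibition above a set limit, the mean inhibition across all tested compounds plus 3 SD, cut at about 34% in these data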
PPC-1+TRAIL kill: compounds killing PPC-1 cancer cells with TRAIL present (potentiator screen, no TRAIL-free arm); cell killing (% activity), % at 4 µM or 5 µM; PPC-1 cells + TRAIL, ATPLite viability luminescence; hit rate 0.41% among 220,000;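 active = cell killing above 50% in the first pass at 4 µM, then a duplicate retest at 5 µM averaging 50% or more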
HSP90 refold inh: blocks HSP90-mediated luciferase refolding in reticulocyte lysate | AID 1789 | inhibition, % at 5.6 µM | Rabbit reticulocyte lysate, luciferase refolding luminescence, 3 h | hit rate 0.91% among 290,000;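 active = inhibition above the screen-wide mean plus 3 SD, computed separately per campaign, cut at about 16% in these data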;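 also: inhibitors lower the luminescence because luciferase stays unfolded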
A number is an active result; – = inactive; · = no result shown.

SMILES	STAT3 inh	TRAIL sens C8	STAT3 act	STAT1 inh	PPC-1+TRAIL kill	HSP90 refold inh
COc1ccc(NC(=O)c2cc(-c3cc(C)cs3)[nH]n2)cc1OC	·	–	·	·	·	·
O=C(/C=C1\NCC2c3ccccc3CCN2C1=O)c1ccccc1 (stereo not given)	–	–	134	–	–	–
N#C/C(=C\c1cccc(O)c1)C(=O)N1CCCCC1	·	–	·	·	·	–
CCOc1ccc(-c2cccc(NC(=O)c3ccc(Br)o3)c2)nn1	·	–	·	·	·	·
Nc1nc(N)nc(-c2ccccc2O)n1	–	–	–	–	–	–
C/C(CC(=O)Nc1ccccn1)=N\NC(=O)C(=O)Nc1cccc(C)c1	–	–	–	–	–	–
COC(=O)CSc1nnc(NC(=O)c2ccc3c(c2)OCO3)s1	·	77	·	·	·	–
COc1ccc(C(=O)c2c(C(F)(F)F)oc3c2C(=O)c2ccccc2C3=O)cc1OC	–	94.6	–	–	–	–
CCOC(CNC(=O)C(=O)Nc1cc2c3c(c1)CC(=O)N3CCC2)OCC	·	–	·	·	·	–
O=C(CCN1C(=O)COc2ccccc21)NCCCN1CCc2ccccc2C1	–	–	–	–	–	–
Nc1nnnn1/N=C/C(Br)=C/c1ccccc1	–	58.5	–	–	–	–
Cc1cc(Br)ccc1OCCCCNCCO	–	53	–	–	–	–
C/C(=N/NC(=O)c1cc2ccccc2cc1O)c1ccco1	·	55.3	·	·	·	–
CCOC(=O)c1cccc(NC(=O)Nc2ccc(OCC)cc2)c1	53	–	–	65	–	–
O=C(O)CN1C(=O)/C(=C\c2cc(Br)ccc2OCc2ccccc2Cl)SC1=S	·	–	·	·	·	–
COc1ccc2nc(NC(=O)c3ccc([N+](=O)[O-])o3)sc2c1	·	54	·	·	·	–
Oc1cc(-c2ccc(N3CCCCC3)nc2)cc2cccnc12	·	74	·	·	·	·
CS(=O)(=O)N1CCN=C1SCc1cccc(F)c1	·	–	·	·	·	–
Cc1ccc(NS(=O)(=O)c2ccc(C(=O)NCCN3CCOCC3)cc2)cc1	·	–	·	·	·	·
CNC(=S)Nc1ccc2nc(C)c(C)nc2c1	–	–	–	–	–	–
Cc1cccc(C)c1Nc1nnc(SCC(=O)Nc2ncc(C(F)(F)F)cc2Cl)s1	–	–	–	–	–	–
CC(C)CNS(=O)(=O)c1ccc(CCC(=O)Nc2ccc3c(c2)OCO3)cc1	–	–	–	–	–	17
CN1C(=O)N(C)c2cccc3cccc1c23	·	–	·	·	·	–
CCc1cc2c(CN3CCN(CCO)CC3)cc(=O)oc2cc1O	–	–	–	–	52.0	–
O=C(CSc1ccc2nnc(CCNC(=O)c3ccccc3)n2n1)NCc1ccccc1	·	–	·	·	·	–
SMILES	STAT3 inh	TRAIL sens C8	STAT3 act	STAT1 inh	PPC-1+TRAIL kill	HSP90 refold inh
COc1ccc(-c2cc3nc(-c4ccccc4)cc(N4CCN(C(C)=O)CC4)n3n2)cc1	·	–	·	·	·	·
COc1cccc(/C=N/n2c(-c3ccco3)nc3ccccc3c2=O)c1	–	–	–	–	–	–
O=C(CN1CCN(C2CCCCC2)CC1)c1c[nH]c2ccccc12	–	–	–	–	–	–
N#Cc1ccc(Cl)cc1NC(=O)CNc1cccc(S(=O)(=O)N2CCCC2)c1	·	–	·	·	·	·
Cn1/c(=N/N=C/c2ccc([N+](=O)[O-])cc2)sc2ccccc21	–	·	144	–	–	–
Cc1cc(Br)c(OCc2ccc(C(=O)N/N=C/c3ccc[nH]3)cc2)c(Br)c1	·	68	·	·	·	·
Cc1ccc(NC(=O)/C=C/c2ccc(Cl)cc2)nc1	–	–	140	–	–	–
CCc1ccc2nc(N(CCCN(C)C)C(=O)c3ccc(S(=O)(=O)N4CCCc5ccccc54)cc3)sc2c1	·	68	·	·	·	–
CCCCCCC(=O)Nc1nc(C)c(-c2csc(Nc3cc(OC)ccc3OC)n2)s1	–	–	–	–	–	–
Nc1cccc(-c2nc3ccc(C(=O)c4ccccc4)cc3[nH]2)c1	·	62.7	·	·	·	–
COc1ccc2c(=O)c3c(=O)n(-c4ccc(C)cc4)c(-c4ccccc4)nc3oc2c1	·	·	·	·	–	–
CC(C)n1cnc2c(Nc3ccc(F)c(Cl)c3)nc(NCCO)nc21	·	–	·	·	·	–
O=C(N/N=C1\CCc2ccccc21)c1ccccc1O	–	62.7	–	–	53.7	–
Oc1ccc(-c2nccc(-c3cccs3)n2)cc1	–	–	140	–	–	–
COc1ccc(CCNc2nc(C)cc(C)c2C#N)cc1OC	·	–	·	·	·	–
Oc1ccc2c(c1)c1ccccc1c1ncccc21	·	–	·	·	·	·
Cc1nc(-c2cccc(NC(=O)c3ccc(-n4nccc4C)cc3)c2)cs1	·	60	·	·	·	·
Cc1ccccc1C(=O)N1CCN(c2ccc(NC(=O)c3ccc([N+](=O)[O-])o3)cc2)CC1	·	71	·	·	·	–
O=C(Nc1ncnc2c1C(c1ccccc1)c1c(ccc3ccccc13)O2)c1ccccc1 (stereo not given)	·	59	·	·	·	·
c1cc(-c2cc3cc(N4CCOCC4)ccc3o2)cs1	·	79	·	·	·	·
COCCn1c(N)c(N(Cc2ccccc2)C(=O)C2CCCC2)c(=O)[nH]c1=O	–	–	–	–	–	–
CC(C)c1ccccc1OCC(=O)Nc1cc(S(=O)(=O)N2CCOCC2)ccc1N1CCCC1	·	–	·	·	·	·
Cc1ccc2c(c1C)-c1c(ccc(C)c1C)C(=O)C2=O	·	58	·	·	·	·
CS(=O)(=O)Nc1cccc(NC(=O)C2Cc3c(-c4ccccc4)ccnc3O2)c1 (stereo not given)	·	57.4	·	·	·	·
COc1ccccc1-n1c(C)cc(SC)c(C(C)=O)c1=S	–	–	–	–	–	–
SMILES	STAT3 inh	TRAIL sens C8	STAT3 act	STAT1 inh	PPC-1+TRAIL kill	HSP90 refold inh
CC1=NN(C(N)=S)C(=O)C1N=Nc1ccc(S(N)(=O)=O)cc1 (stereo not given)	·	–	·	·	·	–
CCC1=NN(C(=O)c2cccc(Br)c2)C(O)(c2ccc(Br)cc2)C1 (stereo not given)	–	49	–	–	–	–
O=C(Cn1c(O)c(/C=C2\C=Nc3ccc(Br)cc32)sc1=O)N1CCCC1	–	–	–	–	–	–
COc1ccc(/C(N)=N/OC(=O)c2cccc([N+](=O)[O-])c2C)cc1	–	65.0	133.8	–	–	–
O=C(NCc1ccccc1Cl)c1cccc2c1C(=O)c1ccc(-c3ccc(OC(F)(F)F)cc3)cc1S2(=O)=O	·	54	·	·	·	·
COc1ccc(CS(=O)(=O)/C(Cl)=C(/Cl)C(=O)Nc2ccc(OC)nc2)cc1	–	90	–	–	–	–
N#CC1(Nc2ccc(S(N)(=O)=O)cc2)CCCC1	·	–	·	·	·	·
Cc1cc(C)c(S(=O)(=O)Nc2cc(SCC(=O)O)c(O)c3ccccc23)cc1C	–	·	135.4	–	–	–
O=C(Nc1nnc(-c2ccccc2)o1)NC1CCCCC1	–	61	–	–	–	–
COc1ccc(/C=N/Nc2ncc(-c3ccccc3)cn2)c(OC)c1	–	–	–	–	–	–
Cc1cc(=O)n2c(n1)OC(CO)C2 (stereo not given)	–	–	–	–	–	–
CC(=O)c1cn(CC(=O)Nc2ccc(C)cc2)c2ccccc12	57.1	–	–	–	–	–

Compound activity (PubChem)
